Compound activity as filed in PubChem BioAssay.
This is a sample that favours compounds with a hit; in the whole collection about 5.7% have one here.
T cruzi repl – inhibitors of intracellular T. cruzi growth, primary screen, luminescence, NIH3T3 host cells; inhibition, % (concentration not given with the values); 300,000 compounds, 1.4% hits; AID 1885, 2009; T. cruzi beta-gal in NIH3T3, 90 h;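 active = mean inhibition across valid replicates above about 55%, limit read from the data; inconclusive = mean below that limit but half or more replicates reach it; inactive = mean below it, under half of replicates reach it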;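 note: signal also drops with host cell toxicity which is not excluded here; 0% = plate median of DMSO wells and 100% = zero luminescence signal; higher percent means less beta-gal luminescence so fewer parasites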
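System: Mouse NIH/3T3 fibroblasts infected with β-gal-expressing T. cruzi Tulahuen C4 | Quantity: NIH/3T3 cells, 5,000 per well | Reagent: 5000 reporter trypomastigotes per well | Dosing: Compound pinned at 50 nL/well, DMSO | Schedule: 3 h host attachment, then at least 90 h co-culture | Detection: GalScreen luminescence, 60 min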
SKKanGAS inh – S. pyogenes SKKanGAS growth inhibitors in kanamycin, primary screen, streptokinase expression inhibitor project, SKKanGAS strain, BacTiter-Glo luminescence | AID 1662, 2009 | 6 h | inhibition, % at 7.5 µM | 300,000 compounds, 1.3% hits;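 active = mean replicate score, as percent of positive control median, at least 50; inconclusive = mean below 50 but one replicate at or above 50; inactive = mean and every replicate below 50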;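 note: strain carries kanamycin resistance gene driven by streptokinase promoter and grows in 40 µg/ml kanamycin; loss of luminescence reflects streptokinase promoter inhibition or plain growth inhibition; 0% = median of DMSO wells and 100% = positive control at its reference dose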
CSC inhib – cancer stem cell viability inhibitors, primary screen, luminescence | cancer stem cell-like cells viability | inhibition, % at 7.5 µM | 300,000 compounds, 1.1% hits; in the data active = inhibition above about 75%; inconclusive = no clear call, values can overlap the other calls; tested in HMLE shEcad cells
Calb FLC – C. albicans growth inhibition with fluconazole, primary screen, CaCi-2 strain, Alamar Blue fluorescence. C. albicans CaCi-2 + fluconazole, 48 h. AID 1979, 2009. growth inhibition, % (test concentration not listed). 300,000 compounds, 0.57% hits;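 active = growth inhibition above about 58% in most replicates, limit read from the data, passing the limit was not always enough; inconclusive = exactly half the replicates above a set limit; inactive = most replicates below a set limit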;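 note: all wells also contain fluconazole at 8 µg/ml as a sub-toxic cotreatment; 0% = median of DMSO wells and 100% = median of geldanamycin control wells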
Beta cell apopt – inhibitors of cytokine-induced beta cell apoptosis, primary screen, luminescence. INS-1E cytokine-induced death, ATP luminescence, 48 h; percent of positive-control rescue, neutral wells zero. protection from apoptosis, % (test concentration not listed). 300,000 compounds, 0.8% hits. AID 435005, 2010;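 active = Every replicate reaches about 75%, or at least half do and their mean reaches it too, limit read from the data; inconclusive = At least half of replicates reach the limit but their mean does not; inactive = Under half of replicates reach the limit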;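 note: 0% = cytokine-treated negative control wells and 100% = positive control rescue; higher means more ATP so stronger rescue from cytokine killing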
Mdm2 MdmX PPI – inhibitors of human Mdm2-MdmX association, primary screen, cell-based, luminescence, split luciferase, SaOS-2, uHTS. 330,000 compounds, 3% hits. AID 485346, 2010. inhibition, % at 8 µM. Protein Mdm4 (Homo sapiens) + E3 ubiquitin-protein ligase Mdm2 (Homo sapiens), …. SaOS-2 split-luciferase Mdm2/MdmX complementation;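 active = inhibition of at least 50% at 8 µM in the primary screen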
Target sequence (O15151 whole entry, looked up): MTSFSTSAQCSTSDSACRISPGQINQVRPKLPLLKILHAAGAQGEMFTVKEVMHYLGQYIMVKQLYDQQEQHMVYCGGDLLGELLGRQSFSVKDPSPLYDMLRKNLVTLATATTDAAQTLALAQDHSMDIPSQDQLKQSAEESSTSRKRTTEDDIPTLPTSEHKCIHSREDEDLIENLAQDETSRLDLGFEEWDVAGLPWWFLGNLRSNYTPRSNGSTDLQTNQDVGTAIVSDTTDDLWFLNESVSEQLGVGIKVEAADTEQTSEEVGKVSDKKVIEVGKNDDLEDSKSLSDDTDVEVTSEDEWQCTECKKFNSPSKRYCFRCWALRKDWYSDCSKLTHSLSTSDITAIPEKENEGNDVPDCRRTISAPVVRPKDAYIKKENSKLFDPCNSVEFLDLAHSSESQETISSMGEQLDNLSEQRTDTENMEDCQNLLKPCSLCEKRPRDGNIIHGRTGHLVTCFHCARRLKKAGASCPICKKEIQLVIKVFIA
Target sequence (Q00987 whole entry, looked up): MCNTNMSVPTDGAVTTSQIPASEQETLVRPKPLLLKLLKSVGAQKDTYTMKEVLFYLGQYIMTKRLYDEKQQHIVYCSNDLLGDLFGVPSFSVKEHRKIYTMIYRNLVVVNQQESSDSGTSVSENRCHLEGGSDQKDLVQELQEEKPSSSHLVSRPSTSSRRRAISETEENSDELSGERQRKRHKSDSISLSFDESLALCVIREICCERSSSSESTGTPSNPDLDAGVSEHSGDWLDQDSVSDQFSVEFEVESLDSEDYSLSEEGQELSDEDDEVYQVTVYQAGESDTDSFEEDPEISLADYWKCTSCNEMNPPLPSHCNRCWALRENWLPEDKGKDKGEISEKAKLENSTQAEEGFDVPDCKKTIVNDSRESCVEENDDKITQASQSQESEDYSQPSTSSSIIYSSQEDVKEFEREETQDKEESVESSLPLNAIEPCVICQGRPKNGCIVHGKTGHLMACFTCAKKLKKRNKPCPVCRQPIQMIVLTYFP
Mdm2 MdmX conf – Mdm2-MdmX complex disruptors, retested hits, confirmation, luminescence, single concentration; Mdm2-MdmX binding, luminescent assay; inhibition, % at 8 µM; 10,000 compounds, 55% hits; shares compounds with Mdm2 MdmX PPI; in the data active = inhibition above about 40%
FLuc counter – full-length luciferase signal inhibition, confirmation, counter-screen for Mdm2/MdmX interaction inhibitor project, cell-based, single concentration, SaOS-2. SaOS-2 full-length luciferase counterscreen, luminescence. inhibition, % at 8 µM. 6,200 compounds, 77% hits. shares compounds with Mdm2 MdmX PPI;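 active = mean inhibition at 8 µM reaching about 37%, which flags the compound as non-specific, limit read from the data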;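 note: p53-null SaOS-2 cells with luciferase driven by a doxycycline-inducible promoter; compound on cells about two nights before reading with doxycycline added after day one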
Numbers without * were called inactive; ? = inconclusive; . = no result shown.

SMILES	T cruzi repl	SKKanGAS inh	CSC inhib	Calb FLC	Beta cell apopt	Mdm2 MdmX PPI	Mdm2 MdmX conf	FLuc counter
O=C(c1ccco1)N1CCC(c2nc3ccccc3[nH]2)CC1	5.0	-10.5	-12.3	-2.2	-4.8	20.0	.	.
COc1ccccc1C(=O)COC(=O)Cc1ccccc1F	.	.	-24.6	.	-5.3	23.9	.	.
COc1ccc(-c2csc(NC(=S)NC(=O)c3ccc(S(=O)(=O)N(C)C)cc3)n2)cc1OC	1.6	5.0	-0.9	2.0	-4.2	70.4*	22.7	.
CCOC(=O)C1=C(CC)Nc2ccccc2N=C1NC(=O)Nc1ccc(Cl)c(Cl)c1	60.9*	93.2*	-3.3	-3.0	62.8	94.1*	80.4*	39.2*
COc1cc(/C=C2\CC/C(=C\c3cc(OC)c(O)c(OC)c3)C2=O)cc(OC)c1O	.	.	85.5*	.	88.9*	96.9*	62.1*	25.6
COC(=O)[C@]1(C)N[C@H](CN(C)C(=O)Nc2ccc(Cl)cc2)[C@@H]2C(=O)N(C)C(=O)[C@@H]21	.	.	0.7	.	0.5	8.5	.	.
C=CCNC(=O)c1ccc(N(Cc2ccc(Cl)cc2)S(C)(=O)=O)cc1	-9.4	-3.9	-4.7	-0.2	-4.8	19.4	.	.
COc1ncc(-c2ccc3c(c2)S(=O)(=O)c2cccc(C(=O)NCc4ccco4)c2C3=O)cn1	.	.	-6.1	.	-2.4	53.0*	19.9	.
O=C(CSc1nnc(-c2ccncc2)n1Cc1ccco1)OC1CCCCC1	-2.6	3.9	.	-9.9	-1.5	-13.9	.	.
Cc1c(C(=O)OCc2ccccc2)[nH]c2c1C(=O)CC(c1ccco1)C2 (configuration not stated)	29.3	3.4	61.6	0.6	22.6	67.3*	63.0*	80.8*
O=C(NCCNC(=O)c1ccco1)c1ccc(Cl)c(Cl)c1	-1.0	-0.1	.	18.6	-1.7	-1.3	.	.
CC[C@@]1(C(=O)OC)N[C@H](CN(C)C(=O)c2ccc(C(C)(C)C)cc2)[C@@H]2C(=O)N(Cc3ccccc3)C(=O)[C@@H]21	.	.	.	.	.	42.6	.	.
C=CCOc1c(Cl)cc(CNc2ccc(N(C)C)cc2)cc1OC	34.4	-1.9	52.8	13.3	25.6	60.4*	54.1*	75.2*
OCC[C@H]1C[C@@H](O)[C@H](O)[C@@]2(CCc3ccccc3O2)O1	.	.	-14.6	.	4.3	2.4	.	.
COc1ccc2nc(C)cc(Nc3ccc(C)cc3)c2c1	29.3	-0.9	.	0.5	.	17.8	.	.
O=[N+]([O-])c1cccc(S(=O)(=O)Nc2nc3ccccc3nc2Nc2cccc(S(=O)(=O)N3CCCCC3)c2)c1	-50.7	24.6	.	25.9	.	.	.	.
C=C[C@@H]1c2cc(C)ccc2N(S(=O)(=O)c2ccc(C)cc2)[C@H](c2ccc(OC(C)=O)cc2)C1(C#N)C#N	.	.	113.3*	.	16.9	71.6*	64.9*	71.8*
CC(C)c1ccc2c(c1)C1(NN=C(c3ccccc3)S1)C(=O)N2 (configuration not stated)	65.8*	98.6*	116.1*	?	73.6	59.0*	69.2*	69.2*
Clc1ccccc1CN(Cc1ccccc1)C(c1cccs1)c1nnnn1C1CCCC1 (configuration not stated)	35.2	-2.2	24.3	.	8.7	-6.4	.	.
Cc1ccc(S(=O)(=O)N(C)/N=C/c2ccc(N(C)C)cc2)cc1	10.2	-11.6	-19.7	-1.2	-8.2	-0.8	.	.
Cc1ccc(C)c(OC(=O)CN2C(=O)c3ccccc3C2=O)c1	-5.7	2.2	-8.8	1.6	-2.9	11.2	.	.
CCN(C1CCS(=O)(=O)C1)S(=O)(=O)c1ccc(Cl)s1 (configuration not stated)	.	.	.	.	.	26.7	.	.
CN(Cc1ccc(C(C)(C)C)cc1)C(=O)C1CSC2(C)CCC(=O)N12 (configuration not stated)	.	.	11.7	.	-3.0	-5.0	.	.
COc1cc(NS(=O)(=O)c2ccc(N/C=C(\C#N)c3nc4cc(Cl)ccc4o3)cc2)nc(OC)n1	5.7	28.4	94.7*	8.9	22.5	54.0*	43.5*	35.2
O=[N+]([O-])c1ccc2ncnc(Nc3ccc4c(c3)OCCO4)c2c1	-12.1	-1.0	6.0	2.6	-4.7	56.3*	57.7*	29.6
SMILES	T cruzi repl	SKKanGAS inh	CSC inhib	Calb FLC	Beta cell apopt	Mdm2 MdmX PPI	Mdm2 MdmX conf	FLuc counter
CCOC(=O)C1=C(c2ccccc2)O/C(=C(/C#N)C(F)(F)F)S1	70.1*	10.3	56.1	6.9	115.8*	100.7*	99.0*	-0.3
C=CCSc1nsc(NC(=O)Nc2ccc(F)cc2)n1	35.2	74.5*	101.0*	2.3	110.6*	91.3*	89.0*	28.0
COc1cc(/C=N/NC(=O)c2cncc(Br)c2)cc([N+](=O)[O-])c1O	-4.6	107.7*	10.7	35.5	-2.8	55.6*	49.9*	47.5*
Cc1ccc(COc2ccccc2-c2cc(C(=O)N/N=C/c3cccnc3)[nH]n2)cc1	32.2	63.2*	77.5*	0.0	3.7	55.3*	58.6*	71.7*
O=c1[nH]cnc2c1sc1nc3c(c(-c4ccc(Cl)cc4)c12)CCC3	-6.5	16.1	-4.5	2.3	.	34.3	.	.
COC(=O)c1ccc2nc(NC(=O)CCS(=O)(=O)c3ccccc3)sc2c1	14.0	9.8	35.3	67.1	-7.8	91.1*	68.5*	27.4
CCc1ccc(/C=C/C(=O)c2c(C)cc(C)[nH]c2=O)cc1	-1.5	-0.3	7.6	25.9	-24.3	71.6*	48.1*	30.6
Oc1ccccc1CN1CCC(C(O)(c2ccccc2)c2ccccc2)CC1	3.8	-9.5	-13.8	-17.9	-0.1	49.7	.	.
CC1CCN(CCOCCOc2ccc(Br)cc2Cl)CC1	45.5	0.6	.	3.8	-6.9	52.5*	19.6	.
C=CCNCc1ccc(C(=O)NCCCCCCC)cc1[N+](=O)[O-]	23.0	5.7	-4.6	-12.1	3.3	-13.6	.	.
COc1ccc(Cn2c(=O)[nH]c3cc(C(=O)NCc4ccc5c(c4)OCO5)ccc3c2=O)cc1	13.7	3.4	-0.3	-9.3	5.0	65.0*	29.4	.
COc1ccc(SCCCn2c(=O)c3c(ncn3C)n(C)c2=O)cc1	-4.9	4.0	-0.3	-19.6	2.0	16.1	.	.
